Source: ChEMBL document CHEMBL4837222, “Design and synthesis of novel benzothiophene analogs as selective estrogen receptor covalent antagonists against breast cancer” (Eur J Med Chem, 2021)
The source made the active and inactive calls. No cut-off for these calls is given here.

Assays:
MDA-MB-231 = assay: Antiproliferative activity against human MDA-MB-231 cells assessed as reduction in cell growth incubated for 48 hrs by CCK8 assay; type: functional, cell-based; conditions: MDA-MB-231, 48 h
How it was run: (§1)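 CCK-8 viability assay. Cells seeded at 4000/well in 10% FBS medium for 24 h, then given compound diluted from DMSO stocks into 2% FBS medium at 100, 50, 25, 12.5, 6.25 and 3.125 µM (0.1% DMSO final). After 48 h, CCK-8 was added (0.5 mg/mL) for 2 h at 37 °C and OD450 read. Triplicates; IC50 fitted from mean viability.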

MCF7 [1] = assay: Cell cycle arrest in human MCF7 cells assessed as accumulation at G2/M phase at 10 uM measured after 48 hrs by propidium iodide staining based flow cytometric analysis (reference value: 12.24%); type: functional
MCF7 [2] = assay: Induction of apoptosis in human MCF7 cells assessed as live cells at 1 uM incubated for 24 hrs by AnnexinV-FITC/propidium iodide staining based flow cytometric analysis (reference value: 98.1%); type: functional
MCF7 [3] = assay: Induction of apoptosis in human MCF7 cells assessed as live cells at 10 uM incubated for 24 hrs by AnnexinV-FITC/propidium iodide staining based flow cytometric analysis (reference value: 98.1%); type: functional
MCF7 [4] = assay: Induction of apoptosis in human MCF7 cells assessed as necrotic cells at 1 uM incubated for 24 hrs by AnnexinV-FITC/propidium iodide staining based flow cytometric analysis (reference value: 0.4%); type: functional
MCF7 [5] = assay: Induction of apoptosis in human MCF7 cells assessed as late apoptotic cells at 5 uM incubated for 24 hrs by AnnexinV-FITC/propidium iodide staining based flow cytometric analysis (reference value: 0.7%); type: functional
[6] = Half life in rat liver microsomes; type: ADME, Microsome
MCF7 [7] = assay: Induction of apoptosis in human MCF7 cells assessed as early apoptotic cells at 5 uM incubated for 24 hrs by Annexin-V-FITC/propidium iodide staining based flow cytometric analysis (reference value: 0.8%); type: functional
[8] = target: T1, Estrogen receptor (Homo sapiens) (UniProt P03372); assay: Covalent antagonist activity at ERalpha in human MCF7 cells assessed as decrease in estradiol-induced TFF1 mRNA expression level at 0.25 to 10 uM measured after 24 hrs by RT-PCR analysis; type: cell-based; conditions: filed as antagonist, dose 0.25-10 µM
T1 sequence (whole entry): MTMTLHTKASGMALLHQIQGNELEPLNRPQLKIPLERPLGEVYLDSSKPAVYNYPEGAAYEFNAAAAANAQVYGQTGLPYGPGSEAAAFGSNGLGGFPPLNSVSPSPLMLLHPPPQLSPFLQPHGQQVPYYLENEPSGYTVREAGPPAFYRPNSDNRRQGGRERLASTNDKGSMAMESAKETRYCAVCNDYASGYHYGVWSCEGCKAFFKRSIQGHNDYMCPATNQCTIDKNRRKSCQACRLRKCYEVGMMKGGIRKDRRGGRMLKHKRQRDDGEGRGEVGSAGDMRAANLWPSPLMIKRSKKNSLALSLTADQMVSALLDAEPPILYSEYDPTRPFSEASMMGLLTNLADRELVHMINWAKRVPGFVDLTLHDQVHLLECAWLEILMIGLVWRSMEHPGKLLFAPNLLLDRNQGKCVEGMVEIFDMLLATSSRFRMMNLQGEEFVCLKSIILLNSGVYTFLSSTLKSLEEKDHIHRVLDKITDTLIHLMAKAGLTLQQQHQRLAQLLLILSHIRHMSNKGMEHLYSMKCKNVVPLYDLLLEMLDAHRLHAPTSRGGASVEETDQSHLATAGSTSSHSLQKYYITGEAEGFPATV
How it was run: (§2)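 MCF-7 cells stimulated with estradiol, then co-incubated 24 h with compound at 0.25, 0.5, 1 and 10 µM. RNA was reverse-transcribed and GREB1 or TFF1 measured by SYBR Green qPCR: 95 °C 10 min, then 40 cycles of 95 °C 5 s, 60 °C 60 s, 95 °C 15 s. Normalised to GAPDH, ΔΔCT method.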

MCF7 [9] = assay: Cell cycle arrest in human MCF7 cells assessed as accumulation at S phase at 10 uM measured after 48 hrs by propidium iodide staining based flow cytometric analysis (reference value: 63.32%); type: functional
MCF7 [10] = assay: Cell cycle arrest in human MCF7 cells assessed as accumulation at G0/G1 phase at 1 uM measured after 48 hrs by propidium iodide staining based flow cytometric analysis (reference value: 24.44%); type: functional
[11] = Intrinsic clearance in rat; type: ADME
MCF7 [12] = assay: Induction of apoptosis in human MCF7 cells assessed as early apoptotic cells at 10 uM incubated for 24 hrs by AnnexinV-FITC/propidium iodide staining based flow cytometric analysis (reference value: 0.8%); type: functional
[13] = Lipophilicity, logD of compound; type: physicochemical; conditions: octanol/water
MCF7 [14] = assay: Downregulation of ERalpha expression in human MCF7 cells at 0.5 uM incubated for 24 hrs by Western blot assay; type: functional, cell-based
How it was run: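 MCF-7 cells were kept in phenol red-free DMEM/F12 with 10% serum for 72 h before plating, then treated at 125, 250 and 500 nM for 24 h. Cells were lysed in RIPA buffer, protein was measured by BCA, and equal amounts were run on 10% SDS-PAGE and transferred to PVDF. ERα band intensity was normalized to GAPDH in each repeat.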

Ishikawa = assay: Antiproliferative activity against human Ishikawa cells assessed as reduction in cell growth incubated for 48 hrs by CCK8 assay; type: functional, cell-based; how it was run: as §1
MCF7 [15] = assay: Cell cycle arrest in human MCF7 cells assessed as accumulation at G0/G1 phase at 5 uM measured after 48 hrs by propidium iodide staining based flow cytometric analysis (reference value: 24.44%); type: functional
MCF7 [16] = assay: Cell cycle arrest in human MCF7 cells assessed as accumulation at S phase at 5 uM measured after 48 hrs by propidium iodide staining based flow cytometric analysis (reference value: 63.32%); type: functional
MCF7 [17] = assay: Induction of apoptosis in human MCF7 cells assessed as late apoptotic cells at 10 uM incubated for 24 hrs by AnnexinV-FITC/propidium iodide staining based flow cytometric analysis (reference value: 0.7%); type: functional
MCF7 [18] = assay: Antiproliferative activity against human MCF7 cells assessed as reduction in cell growth incubated for 48 hrs by CCK8 assay; type: functional, cell-based; conditions: MCF7, 48 h; how it was run: as §1
[19] = target: T1, Estrogen receptor (Homo sapiens); assay: Covalent antagonist activity at ERalpha in human MCF7 cells assessed as decrease in estradiol-induced GREB1 mRNA expression level at 0.25 to 10 uM measured after 24 hrs by RT-PCR analysis; type: cell-based; conditions: filed as antagonist, dose 0.25-10 µM; how it was run: as §2
MCF7 [20] = assay: Induction of apoptosis in human MCF7 cells assessed as live cells at 5 uM incubated for 24 hrs by AnnexinV-FITC/propidium iodide staining based flow cytometric analysis (reference value: 98.1%); type: functional
MCF7 [21] = assay: Cell cycle arrest in human MCF7 cells assessed as accumulation at G2/M phase at 1 uM measured after 48 hrs by propidium iodide staining based flow cytometric analysis (reference value: 12.24%); type: functional
MCF7 [22] = assay: Cell cycle arrest in human MCF7 cells assessed as accumulation at G2/M phase at 5 uM measured after 48 hrs by propidium iodide staining based flow cytometric analysis (reference value: 12.24%); type: functional
MCF7 [23] = assay: Induction of apoptosis in human MCF7 cells assessed as early apoptotic cells at 1 uM incubated for 24 hrs by AnnexinV-FITC/propidium iodide staining based flow cytometric analysis (reference value: 0.8%); type: functional

**Q.** Which IC50 (MDA-MB-231) does the source give for `O=C(/C=C/CNCCOc1ccc(Oc2c(-c3ccc(F)cc3)sc3cc(O)ccc23)cc1)N1CCC1` here?
**A.** > 50 µM

**Q.** What about the Activity (MCF7 [1]) of the same compound?
**A.** 18.3%

**Q.** And the Activity (MCF7 [2])?
**A.** 97.8%

**Q.** And the Activity (MCF7 [3])?
**A.** 73.6%

**Q.** And the Activity (MCF7 [4])?
**A.** 0.2%

**Q.** What about the Activity (MCF7 [5]) of the same compound?
**A.** 6.4%

**Q.** And the half-life [6]?
**A.** 38.1 min

**Q.** And the Activity (MCF7 [7])?
**A.** 5.3%

**Q.** And the inhibition [8]?
**A.** Dose-Dependent Effect

**Q.** What about the Activity (MCF7 [9]) of the same compound?
**A.** 38.75%

**Q.** What about the Activity (MCF7 [10]) of the same compound?
**A.** 31.21%

**Q.** And the CLint scaled [11]?
**A.** 65.1 mL/min/kg

**Q.** And the Activity (MCF7 [12])?
**A.** 12.5%

**Q.** What about the logD [13] of the same compound?
**A.** 1.67

**Q.** What about the inhibition (MCF7 [14]) of the same compound?
**A.** Active

**Q.** What about the IC50 (Ishikawa) of the same compound?
**A.** 6.56 µM

**Q.** What about the Activity (MCF7 [15]) of the same compound?
**A.** 37.54%

**Q.** And the Activity (MCF7 [16])?
**A.** 46.98%

**Q.** And the Activity (MCF7 [17])?
**A.** 13.2%

**Q.** And the IC50 (MCF7 [18])?
**A.** 7.34 µM

**Q.** And the inhibition [19]?
**A.** Dose-Dependent Effect

**Q.** And the Activity (MCF7 [20])?
**A.** 87.9%

**Q.** And the Activity (MCF7 [21])?
**A.** 17.36%

**Q.** What about the Activity (MCF7 [22]) of the same compound?
**A.** 15.48%

**Q.** What about the Activity (MCF7 [23]) of the same compound?
**A.** 0.8%
